Results as given in publication PMC5114172 (Journal of applied toxicology : JAT, 2016).

Tested on: monocyte-depleted PBMCs
Assay: IL-1β secretion assay
Type: cell-based, human
Conditions: MD-PBMCs
In short: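 NK cells, MD-PBMCs, PBMCs or granulocytes (1.5 million/mL) or PBMC+granulocytes (0.75 million/mL each), per donor, exposed 24 h, 48 h or 6 days to 0.05–5 μM test compound diluted from DMSO stock, with DMSO controls. Supernatants kept at −70 °C. IL-1β by sandwich ELISA: HRP detection antibody, acid-stopped substrate, A450 against standards. Detection limit 3 pg/mL; triplicates; ANOVA then t test versus control, p<0.05.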

CCC[CH2][Sn][CH2]CCC [DBT, Dibutyltin]
average of the maximum fold increase in IL-β secretion (24 h, across donors): 2.0 fold
Interleukin 1 beta secreted (donor F142, 24 h, 0.05 μM DBT): 11284 ± 763 pg/mL
fold increase in IL-1β secretion (donor F142, 24 h, 0.05 μM DBT): 1.5 fold
fold increase in IL-1β secretion (donor F142, 24 h, 50 nM DBT): 1.5 fold
Interleukin 1 beta secreted (donor F142, 24 h, 0.1 μM DBT): 12495 ± 3130 pg/mL
fold increase in IL-1β secretion (donor F142, 24 h, 100 nM DBT): 1.6 fold
Interleukin 1 beta secreted (donor F142, 24 h, 0.25 μM DBT): 4456 ± 561 pg/mL
Interleukin 1 beta secreted (donor F142, 24 h, 0.5 μM DBT): 2637 ± 1438 pg/mL
Interleukin 1 beta secreted (donor F142, 24 h, 1 μM DBT): 77 ± 24 pg/mL
Interleukin 1 beta secreted (donor F142, 48 h, 0.05 μM DBT): 14932 ± 420 pg/mL
Interleukin 1 beta secreted (donor F142, 48 h, 0.1 μM DBT): 15275 ± 650 pg/mL
Interleukin 1 beta secreted (donor F142, 48 h, 0.25 μM DBT): 6455 ± 123 pg/mL
Interleukin 1 beta secreted (donor F142, 48 h, 0.5 μM DBT): 2604 ± 133 pg/mL
Interleukin 1 beta secreted (donor F142, 48 h, 1 μM DBT): 851 ± 54 pg/mL
Interleukin 1 beta secreted (donor F142, 48 h, 2.5 μM DBT): 6 ± 27 pg/mL
Interleukin 1 beta secreted (donor F142, 6 day, 0.05 μM DBT): 2303 ± 313 pg/mL
Interleukin 1 beta secreted (donor F142, 6 day, 0.1 μM DBT): 1606 ± 808 pg/mL
Interleukin 1 beta secreted (donor F142, 6 day, 0.25 μM DBT): 560 ± 127 pg/mL
Interleukin 1 beta secreted (donor F142, 6 day, 0.5 μM DBT): 270 ± 197 pg/mL
Interleukin 1 beta secreted (donor F142, 6 day, 1 μM DBT): 90 ± 100 pg/mL
Interleukin 1 beta secreted (donor F145, 24 h, 0.05 μM DBT): 3333 ± 164 pg/mL
fold increase in IL-1β secretion (donor F145, 24 h, 50 nM DBT): 1.5 fold
Interleukin 1 beta secreted (donor F145, 24 h, 0.1 μM DBT): 2390 ± 497 pg/mL
fold increase in IL-1β secretion (donor F145, 24 h, 100 nM DBT): no increase
Interleukin 1 beta secreted (donor F145, 24 h, 0.25 μM DBT): 700 ± 8 pg/mL
Interleukin 1 beta secreted (donor F145, 24 h, 0.5 μM DBT): 47 ± 59 pg/mL
Interleukin 1 beta secreted (donor F145, 48 h, 0.05 μM DBT): 780 ± 323 pg/mL
Interleukin 1 beta secreted (donor F145, 48 h, 0.1 μM DBT): 2232 ± 1035 pg/mL
Interleukin 1 beta secreted (donor F145, 48 h, 0.25 μM DBT): 337 ± 347 pg/mL
Interleukin 1 beta secreted (donor F145, 6 day, 0.05 μM DBT): 983 ± 248 pg/mL
Interleukin 1 beta secreted (donor F145, 6 day, 0.1 μM DBT): 987 ± 577 pg/mL
Interleukin 1 beta secreted (donor F145, 6 day, 0.25 μM DBT): 535 ± 16 pg/mL
Interleukin 1 beta secreted (donor F145, 6 day, 0.5 μM DBT): 147 ± 55 pg/mL
Interleukin 1 beta secreted (donor F152, 24 h, 0.05 μM DBT): 721 ± 36 pg/mL
Interleukin 1 beta secreted (donor F152, 24 h, 0.1 μM DBT): 516 ± 26 pg/mL
Interleukin 1 beta secreted (donor F152, 24 h, 0.25 μM DBT): 406 ± 29 pg/mL
Interleukin 1 beta secreted (donor F152, 24 h, 0.5 μM DBT): 340 ± 57 pg/mL
Interleukin 1 beta secreted (donor F152, 24 h, 1 μM DBT): 224 ± 9 pg/mL
Interleukin 1 beta secreted (donor F152, 24 h, 2.5 μM DBT): 83 ± 22 pg/mL
Interleukin 1 beta secreted (donor F152, 24 h, 5 μM DBT): 19 ± 12 pg/mL
Interleukin 1 beta secreted (donor F152, 48 h, 0.05 μM DBT): 563 ± 54 pg/mL
Interleukin 1 beta secreted (donor F152, 48 h, 0.1 μM DBT): 495 ± 72 pg/mL
Interleukin 1 beta secreted (donor F152, 48 h, 0.25 μM DBT): 607 ± 71 pg/mL
Interleukin 1 beta secreted (donor F152, 48 h, 0.5 μM DBT): 703 ± 34 pg/mL
Interleukin 1 beta secreted (donor F152, 48 h, 1 μM DBT): 296 ± 56 pg/mL
Interleukin 1 beta secreted (donor F152, 48 h, 2.5 μM DBT): 35 ± 38 pg/mL
Interleukin 1 beta secreted (donor F152, 48 h, 5 μM DBT): 86 ± 37 pg/mL
Interleukin 1 beta secreted (donor F152, 6 day, 0.05 μM DBT): 81 ± 21 pg/mL
Interleukin 1 beta secreted (donor F152, 6 day, 0.1 μM DBT): 71 ± 6 pg/mL
Interleukin 1 beta secreted (donor F152, 6 day, 0.25 μM DBT): 118 ± 11 pg/mL
Interleukin 1 beta secreted (donor F152, 6 day, 0.5 μM DBT): 161 ± 62 pg/mL
Interleukin 1 beta secreted (donor F152, 6 day, 1 μM DBT): 41 ± 7 pg/mL
Interleukin 1 beta secreted (donor F152, 6 day, 2.5 μM DBT): 20 ± 18 pg/mL
Interleukin 1 beta secreted (donor F152, 6 day, 5 μM DBT): 14 ± 1 pg/mL
Interleukin 1 beta secreted (donor F163, 24 h, 0.05 μM DBT): 613 ± 57 pg/mL
Interleukin 1 beta secreted (donor F163, 24 h, 0.1 μM DBT): 370 ± 13 pg/mL
Interleukin 1 beta secreted (donor F163, 24 h, 0.25 μM DBT): 309 ± 15 pg/mL
Interleukin 1 beta secreted (donor F163, 24 h, 0.5 μM DBT): 310 ± 16 pg/mL
Interleukin 1 beta secreted (donor F163, 24 h, 1 μM DBT): 130 ± 5 pg/mL
Interleukin 1 beta secreted (donor F163, 24 h, 2.5 μM DBT): 70 ± 25 pg/mL
Interleukin 1 beta secreted (donor F163, 24 h, 5 μM DBT): 86 ± 44 pg/mL
Interleukin 1 beta secreted (donor F163, 48 h, 0.05 μM DBT): 607 ± 86 pg/mL
Interleukin 1 beta secreted (donor F163, 48 h, 0.1 μM DBT): 342 ± 34 pg/mL
Interleukin 1 beta secreted (donor F163, 48 h, 0.25 μM DBT): 547 ± 68 pg/mL
Interleukin 1 beta secreted (donor F163, 48 h, 0.5 μM DBT): 677 ± 378 pg/mL
Interleukin 1 beta secreted (donor F163, 48 h, 1 μM DBT): 701 ± 111 pg/mL
Interleukin 1 beta secreted (donor F163, 6 day, 0.05 μM DBT): 715 ± 87 pg/mL
Interleukin 1 beta secreted (donor F163, 6 day, 0.1 μM DBT): 497 ± 75 pg/mL
Interleukin 1 beta secreted (donor F163, 6 day, 0.25 μM DBT): 305 ± 36 pg/mL
Interleukin 1 beta secreted (donor F163, 6 day, 0.5 μM DBT): 664 ± 70 pg/mL
Interleukin 1 beta secreted (donor F163, 6 day, 1 μM DBT): 175 ± 3 pg/mL
Interleukin 1 beta secreted (donor F166, 24 h, 0.05 μM DBT): 6772 ± 386 pg/mL
fold increase in IL-1β secretion (donor F166, 24 h, 0.05 μM DBT): 3.0 fold
Interleukin 1 beta secreted (donor F166, 24 h, 0.1 μM DBT): 5569 ± 527 pg/mL
Interleukin 1 beta secreted (donor F166, 24 h, 0.25 μM DBT): 2788 ± 126 pg/mL
Interleukin 1 beta secreted (donor F166, 24 h, 0.5 μM DBT): 158 ± 43 pg/mL
Interleukin 1 beta secreted (donor F166, 48 h, 0.05 μM DBT): 14662 ± 1044 pg/mL
Interleukin 1 beta secreted (donor F166, 48 h, 0.1 μM DBT): 12941 ± 423 pg/mL
Interleukin 1 beta secreted (donor F166, 48 h, 0.25 μM DBT): 5307 ± 349 pg/mL
Interleukin 1 beta secreted (donor F166, 48 h, 0.5 μM DBT): 924 ± 101 pg/mL
Interleukin 1 beta secreted (donor F166, 48 h, 1 μM DBT): 1075 ± 230 pg/mL
Interleukin 1 beta secreted (donor F166, 48 h, 2.5 μM DBT): 1981 ± 3260 pg/mL
Interleukin 1 beta secreted (donor F166, 6 day, 0.05 μM DBT): 6655 ± 930 pg/mL
Interleukin 1 beta secreted (donor F166, 6 day, 0.1 μM DBT): 4959 ± 11 pg/mL
